Laboratory results published in ChEMBL document CHEMBL4265908, “Structure-activity and structure-property relationships of novel Nrf2 activators with a 1,2,4-oxadiazole core and their therapeutic effects on acetaminophen (APAP)-induced acute liver injury” (Eur J Med Chem, 2018).

Experiments:
Format in all cases: cell-based
[1] = biological target: T1, Nuclear factor erythroid 2-related factor 2 (Homo sapiens) (UniProt Q16236); assay: Activation of Nrf2 in human HepG2-ARE-C8 cells assessed as induction of ARE-mediated luciferase activity at 0.01 uM after 24 hrs by luciferase reporter gene assay relative to control
T1 sequence (whole entry): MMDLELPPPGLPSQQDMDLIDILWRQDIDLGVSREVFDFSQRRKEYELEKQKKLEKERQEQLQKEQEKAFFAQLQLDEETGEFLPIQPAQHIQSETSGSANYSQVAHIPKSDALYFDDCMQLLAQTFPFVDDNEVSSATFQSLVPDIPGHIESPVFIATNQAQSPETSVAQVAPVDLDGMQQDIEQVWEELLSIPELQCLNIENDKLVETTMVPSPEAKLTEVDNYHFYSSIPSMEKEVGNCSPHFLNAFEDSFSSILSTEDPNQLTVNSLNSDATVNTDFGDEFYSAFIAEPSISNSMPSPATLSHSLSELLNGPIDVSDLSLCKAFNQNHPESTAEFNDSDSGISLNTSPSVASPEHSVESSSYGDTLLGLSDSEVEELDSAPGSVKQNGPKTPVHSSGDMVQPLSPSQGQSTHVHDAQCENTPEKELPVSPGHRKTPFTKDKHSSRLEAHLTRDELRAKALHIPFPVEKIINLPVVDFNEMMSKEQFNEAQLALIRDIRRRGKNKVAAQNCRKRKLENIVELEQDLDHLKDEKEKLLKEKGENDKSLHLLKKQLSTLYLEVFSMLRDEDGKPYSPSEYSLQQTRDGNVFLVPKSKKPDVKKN
Procedure, shortened: (§1)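 HepG2-ARE-C8 cells stably carrying ARE-luciferase, grown in DMEM with 10% FBS at 37 °C and 5% CO2. Seeded at 5 × 10^4 cells/well, left overnight, then given compound diluted from a 10 mM DMSO stock for 24 h. Cells lysed and luciferase read as RLU. Inductivity = (RLUtest − RLUblank)/(RLUcontrol − RLUblank), with DMSO as control. Mean ± SEM of three experiments.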

[2] = biological target: T1, Nuclear factor erythroid 2-related factor 2 (Homo sapiens); assay: Activation of Nrf2 in human HepG2-ARE-C8 cells assessed as induction of ARE-mediated luciferase activity at 40 uM after 24 hrs by luciferase reporter gene assay relative to control; procedure, shortened: as §1
[3] = biological target: T1, Nuclear factor erythroid 2-related factor 2 (Homo sapiens); assay: Activation of Nrf2 in human HepG2-ARE-C8 cells assessed as induction of ARE-mediated luciferase activity at 20 uM after 24 hrs by luciferase reporter gene assay relative to control; procedure, shortened: as §1
[4] = biological target: T1, Nuclear factor erythroid 2-related factor 2 (Homo sapiens); assay: Activation of Nrf2 in human HepG2-ARE-C8 cells assessed as induction of ARE-mediated luciferase activity at 1 uM after 24 hrs by luciferase reporter gene assay relative to control; procedure, shortened: as §1
[5] = biological target: T1, Nuclear factor erythroid 2-related factor 2 (Homo sapiens); assay: Activation of Nrf2 in human HepG2-ARE-C8 cells assessed as induction of ARE-mediated luciferase activity at 0.1 uM after 24 hrs by luciferase reporter gene assay relative to control; procedure, shortened: as §1
[6] = biological target: T1, Nuclear factor erythroid 2-related factor 2 (Homo sapiens); assay: Activation of Nrf2 in human HepG2-ARE-C8 cells assessed as induction of ARE-mediated luciferase activity at 80 uM after 24 hrs by luciferase reporter gene assay relative to control; procedure, shortened: as §1
HepG2 = assay: Cytotoxicity against human HepG2 cells at 80 uM after 24 hrs by MTT assay; conditions: hepg2, 24 h

SMILES | Activity [1] | Activity [2] | Activity [3] | Activity [4] | Activity [5] | Activity [6] | Activity (HepG2)
Fc1ccc(-c2nc(-c3ccc4nc[nH]c4c3)no2)cc1Cl | 1.04 | 9.59 | 7.53 | 3.22 | 3.88 | 12.5 | 
Fc1ccc(-c2nc(-c3ccc4[nH]cnc4c3)no2)cc1Cl |  |  |  |  |  |  | Non-Toxic
Fc1cc(F)c(-c2nc(-c3ccc4nc[nH]c4c3)no2)cc1Cl | 1.94 | 5.14 | 3.35 | 1.26 | 1.18 | 7.61 | Non-Toxic
Fc1ccccc1-c1nc(-c2ccc3nc[nH]c3c2)no1 | 2.01 | 15 | 12.7 | 12 | 4.51 | 19.1 | Non-Toxic
Fc1ccc(-c2noc(-c3ccc(F)c(F)c3)n2)cc1F | 1.42 | 2.68 | 1.73 | 1.73 | 1.36 | 2.56 | Non-Toxic
Fc1ccc(-c2nc(-c3ccc4nc[nH]c4c3)no2)c(Br)c1 | 1.01 | 21.6 | 12.1 | 4.18 | 2.65 | 25.1 | Non-Toxic
CC(=O)c1ccc(-c2noc(-c3ccc(F)c(F)c3)n2)cc1 | 1.25 | 3.78 | 2.61 | 2.04 | 2.03 | 5.01 | Non-Toxic
Fc1ccc(F)c(-c2nc(-c3ccc4nc[nH]c4c3)no2)c1 | 2.31 | 20.2 | 16.9 | 5.24 | 4.15 | 21.9 | Non-Toxic
Fc1ccc(-c2nc(-c3cccnc3)no2)cc1F | 1.45 | 3.15 | 3.15 | 2.02 | 1.71 | 4.15 | Non-Toxic
Fc1ccc(-c2nc(-c3ccccc3Br)no2)cc1F | 0.58 | 2.63 | 1.98 | 1.76 | 1.16 | 3.63 | Non-Toxic
Fc1ccc(-c2nc(-c3ncccc3F)no2)cc1F | 1.15 | 2.52 | 1.75 | 1.56 | 1.25 | 2.95 | Non-Toxic
Fc1ccc(-c2nc(-c3ccccn3)no2)cc1F | 0.65 | 1.32 | 1.31 | 1.05 | 0.83 | 2.55 | Non-Toxic
Fc1ccc(-c2noc(-c3ccc(F)c(F)c3)n2)nc1 | 0.96 | 5.79 | 2.95 | 2.17 | 1.97 | 6.35 | Non-Toxic
COc1cc(OC)cc(-c2noc(-c3ccc(F)c(F)c3)n2)c1 | 1.87 | 3.55 | 3.45 | 2.15 | 1.91 | 4.45 | Non-Toxic
Fc1ccc(-c2noc(-c3ccc(F)c(F)c3)n2)cc1 | 1.76 | 5.68 | 3.75 | 2.05 | 2.12 | 6.93 | Non-Toxic
Fc1ccc(-c2nc(-c3ccc(Cl)cc3)no2)cc1F | 2.85 | 8.29 | 7.65 | 3.85 | 3.06 | 9.95 | Non-Toxic
Fc1cccc(-c2nc(-c3ccc4nc[nH]c4c3)no2)c1F | 1.77 | 10.7 | 4.55 | 3.7 | 2.22 | 16.5 | Non-Toxic
